# Measurements taken from ChEMBL document CHEMBL1128240, “Studies on new acidic azoles as glucose-lowering agents in obese, diabetic db/db mice” (J Med Chem, 1995).
# Active and inactive are the calls of the source. The rule behind the calls is not given here.
# Assays:
# [1] = system: Mus musculus; assay: percentage change in plasma glucose concentration of drug treated mice relative to vehicle controls at 20 mg/kg (once daily perorally x 4) in groups of db/db mice compared to vehicle control; format: functional; conditions: route oral
# Procedure, shortened: (§1)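 Male C57BL/KsJ db/db mice (2-7 months, 35-60 g), 4 h fasted baseline tail blood on day 1; extremes excluded, randomized into groups (N = 4-6) of equal mean glucose. Dosed po as suspension in 2% Tween 80/saline on afternoons of days 1-3 (fed) and day 4 after 3 h fast. Plasma glucose (Abbott VP analyzer) 2 and 4 h post-dose, mean versus day-1 baseline; ANOVA with one-sided Dunnett's test against vehicle.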
# [2] = system: Mus musculus; assay: percentage change in plasma glucose concentration of drug treated mice relative to vehicle controls at 27 mg/kg (once daily perorally x 4) in groups of db/db mice; NA = not active; format: functional, organism-based; set-up: dose 27 mg/kg; procedure, shortened: as §1
# [3] = system: Mus musculus; assay: percentage change in plasma glucose concentration of drug treated mice relative to vehicle controls at 100 mg/kg (once daily perorally x 4) in groups of db/db mice compared to vehicle control; format: functional; conditions: route oral; procedure, shortened: as §1
# [4] = system: Mus musculus; assay: percentage change in plasma glucose concentration of drug treated mice relative to vehicle controls at 20 mg/kg (once daily perorally x 4) in groups of db/db mice; NA = not active; format: functional, organism-based; set-up: dose 20 mg/kg; procedure, shortened: as §1
# [5] = system: Mus musculus; assay: percentage change in plasma glucose concentration of drug treated mice relative to vehicle controls at 100 mg/kg (once daily perorally x 4) in groups of db/db mice; NA= not active; format: functional, organism-based; set-up: dose 100 mg/kg; procedure, shortened: as §1
# [6] = system: Mus musculus; assay: Percentage change in plasma glucose concentration of drug treated mice relative to vehicle controls at 100 mg/kg (once daily perorally x 4) in groups of db/db mice; NA = not active; format: functional, organism-based; set-up: dose 100 mg/kg; procedure, shortened: as §1
# [7] = system: Mus musculus; assay: percentage change in plasma glucose concentration of drug treated mice relative to vehicle controls at 20 mg/kg (once daily perorally x 4) in groups of db/db mice; Not active; format: functional, organism-based; set-up: dose 20 mg/kg; procedure, shortened: as §1
# [8] = system: Mus musculus; assay: percentage change in plasma glucose concentration of drug treated mice relative to vehicle controls at 73 mg/kg (once daily perorally x 4) in groups of db/db mice compared to vehicle control; format: functional; conditions: route oral; procedure, shortened: as §1
# [9] = Partition coefficient (logP); format: physicochemical; conditions: octanol/water; read-out: logP
# Procedure, shortened: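 Manual shake-flask octanol/aqueous partition. Buffer was 0.01 M K2HPO4 at pH 7.4. Sample was shaken 1 min, equilibrated 4 h, and phases separated and centrifuged. Each phase was quantified by reverse-phase C18 HPLC (acetonitrile/0.01 M […] pH 3.5, 214 nm). Average of at least two runs.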
# [10] = Dissociation constant measured by potentiometric titration (in duplicate) in 1:1 dioxane-water using a Fisher accumet pH meter model 630 and a Perkin-Elmer chart recorder model 56.; format: physicochemical
# Procedure, shortened: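 Apparent pKa from potentiometric titration with 0.1 N NaOH in dioxane–water (1:1). Sample concentration 0.2 mM, solvent 30 mL, 25 °C, titrant flow 0.17 mL/min. Value is the average of two runs. The system was conditioned and checked in duplicate against piperazine, allantoin, barbituric acid and ciglitazone standards.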
# [11] = system: Mus musculus; assay: percentage change in plasma glucose concentration of drug treated mice relative to vehicle controls at 5 mg/kg (once daily perorally x 4) in groups of db/db mice; format: functional; conditions: route oral; procedure, shortened: as §1
# [12] = system: Mus musculus; assay: percentage change in plasma glucose concentration of drug treated mice relative to vehicle controls at 53 mg/kg (once daily perorally x 4) in groups of db/db mice; NA = not active; format: functional, organism-based; set-up: dose 53 mg/kg; procedure, shortened: as §1
structure (smiles),measurement,setting,value
Oc1[nH]nc(C(F)(F)F)c1Cc1ccc2c(c1)OCO2,Change,[1],-38%
Oc1[nH]ncc1Cc1ccc2ccccc2c1,Change,[2],inactive
COC(=O)C(=O)/C=C(\O)c1ccc2ccccc2c1,Change,[3],-37%
Cc1n[nH]c(O)c1Cc1ccc2ccccc2c1,Change,[3],-42%
same,Change,[1],-31%
Cc1n[nH]c(O)c1Cc1cccc2ccccc12,Change,[4],inactive
Oc1[nH]nc(C(F)(F)F)c1Cc1ccc2sccc2c1,Change,[1],-29%
Oc1[nH]nc(C(F)(F)C(F)(F)C(F)(F)F)c1Cc1ccc2ccccc2c1,Change,[5],inactive
Oc1n[nH]nc1Cc1ccc2ccccc2c1,Change,[6],inactive
Cc1n[nH]c(O)c1Cc1ccc2c(c1)OCCO2,Change,[1],-21%
Cc1noc(O)c1Cc1ccc2ccccc2c1Br,Change,[4],inactive
Oc1[nH]nc(C(F)(F)F)c1Cc1ccc2c(Br)cccc2c1,Change,[1],-22%
Oc1c(Cc2ccc3ccccc3c2)nnn1Cc1ccccc1,Change,[6],inactive
Oc1[nH]nc(-c2ccccc2)c1Cc1ccc2ccccc2c1,Change,[6],inactive
COCc1noc(O)c1Cc1ccc2ccccc2c1,Change,[6],inactive
O=C1NC(=O)C(Cc2ccc3ccccc3c2)=C1O,Change,[7],inactive
Oc1n[nH]c(O)c1Cc1ccc2ccccc2c1,Change,[6],inactive
COC(=O)c1cc(-c2ccc3ccccc3c2)[nH]n1,Change,[6],inactive
Cc1n[nH]c(O)c1CSc1nc2ccccc2[nH]1,Change,[5],inactive
Cc1o[nH]c(=O)c1Cc1ccccc1,Change,[6],inactive
Nc1n[nH]c(O)c1Cc1ccc2ccccc2c1,Change,[8],-27%
Cc1o[nH]c(=O)c1Cc1ccc2ccccc2c1Br,Change,[4],inactive
c1ccc2cc(Cc3nnn[nH]3)ccc2c1,logP,[9],0.72
same,pKa,[10],5.77
same,Change,[7],inactive
Oc1[nH]nc(C(F)(F)F)c1Cc1ccc2ccccc2c1,Change,[11],-16%
Cc1n[nH]c(O)c1Cc1nc2ccccc2o1,Change,[12],inactive
Oc1[nH]nc2c1CCc1ccccc1-2,Change,[6],inactive
Cn1nnc(O)c1Cc1ccc2ccccc2c1,logP,[9],2.12
same,pKa,[10],9.11
same,Change,[4],inactive
Cc1c(O)nnn1Cc1ccc2ccccc2c1,Change,[6],inactive
Cc1c(Cc2ccc3ccccc3c2)o[nH]c1=O,Change,[6],inactive
